Results from ChEMBL document CHEMBL1140381, “Design and studies of novel 5-substituted alkynylpyrimidine nucleosides as potent inhibitors of mycobacteria” (2005).
In brackets after ≈: the same amount, converted by molar mass.

How the values were obtained:
Type in all cases: functional
Mycobacterium avium [1] = assay: Inhibition of growth of Mycobacterium avium (ATCC 25291) was determined using microplate alamar blue assay at 100 ug/mL concentration with compound dissolved in DMSO
Method in brief: (§1)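 MABA in 7H9GC medium; M. bovis BCG or M. avium ATCC 25291 frozen inocula at 2.5 × 10⁵ CFU/mL final, 100× DMSO stocks diluted into medium. Incubated 6 days, then alamar blue plus 20% Tween-80 added once bacteria-only wells turned pink, read 24 h later by fluorescence. % inhibition = […]. Triplicate wells, three experiments, mean reported.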

Mycobacterium avium [2] = assay: Minimum inhibitory concentration against Mycobacterium avium (ATCC 25291)
Method in brief: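 Alamar blue microplate assay in 7H9GC. BCG or M. avium ATCC 25291 at 2.5 × 10⁵ CFU/mL final, exposed to compound at 100, 50, 10 and 1 µg/mL in triplicate. Reagent added after 6+ days once growth controls turned pink, read after 24 h visually and by fluorescence. MIC₉₀ taken as the lowest concentration giving ~90% growth inhibition.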

Mycobacterium avium [3] = assay: Inhibition of growth of Mycobacterium avium (ATCC 25291) was determined using microplate alamar blue assay at 50 ug/mL concentration with compound dissolved in DMSO; method in brief: as §1
Mycobacterium avium [4] = assay: Inhibition of growth of Mycobacterium avium (ATCC 25291) was determined using microplate alamar blue assay at 10 ug/mL concentration with compound dissolved in DMSO; method in brief: as §1
Mycobacterium avium [5] = assay: Inhibition of growth of Mycobacterium avium (ATCC 25291) was determined using microplate alamar blue assay at 2 ug/mL concentration with compound dissolved in DMSO

SMILES | inhibition at 100 µg/mL (Mycobacterium avium [1]) [%] | MIC90 (Mycobacterium avium [2]) [µg/mL] | inhibition at 50 µg/mL (Mycobacterium avium [3]) [%] | inhibition at 10 µg/mL (Mycobacterium avium [4]) [%] | inhibition at 2 µg/mL (Mycobacterium avium [5]) [%]
CCCCCC#Cc1cn([C@H]2C[C@H](O)[C@@H](CO)O2)c(=O)[nH]c1=O | 25 |  |  |  | 
CCCCCCCCC#Cc1cn([C@H]2C[C@H](O)[C@@H](CO)O2)c(=O)[nH]c1=O | 30 |  |  |  | 
CCCCCCCCCCC#Cc1cn([C@H]2C[C@H](O)[C@@H](CO)O2)c(=O)nc1N | 100 | 100 (≈ 255 µM) | 60 | 10 | 
CO[C@H]1/C=C/O[C@@]2(C)Oc3c(C)c(O)c4c(O)c(c(/C=N/N5CCN(C)CC5)c(O)c4c3C2=O)NC(=O)/C(C)=C\C=C\[C@H](C)[C@H](O)[C@@H](C)[C@@H](O)[C@@H](C)[C@H](OC(C)=O)[C@@H]1C [RIFAMPIN] |  | 2 (≈ 2.43 µM) |  |  | 90
CCCCCCCCC#Cc1cn([C@H]2C[C@H](O)[C@@H](CO)O2)c(=O)nc1N | 75 |  | 50 | 20 | 
CC[C@H]1OC(=O)[C@H](C)[C@@H](O[C@H]2C[C@@](C)(OC)[C@@H](O)[C@H](C)O2)[C@H](C)[C@@H](O[C@@H]2O[C@H](C)C[C@H](N(C)C)[C@H]2O)[C@](C)(OC)C[C@@H](C)C(=O)[C@H](C)[C@@H](O)[C@]1(C)O [CLARITHROMYCIN] |  | 2 (≈ 2.67 µM) |  |  | 95
CCCCCCCCCCCCC#Cc1cn([C@H]2C[C@H](O)[C@@H](CO)O2)c(=O)[nH]c1=O | 75 |  | 30 |  | 
CCCCCCCCCCC#Cc1cn([C@H]2C[C@H](O)[C@@H](CO)O2)c(=O)[nH]c1=O | 75 |  | 0 |  | 
